# In ChEMBL document CHEMBL4387704, “Design, synthesis and biological evaluation of novel isoindolinone derivatives as potent histone deacetylase inhibitors” (Eur J Med Chem, 2019):
# pIC50: −log10 of the molar value. The source made the active and inactive calls. The calls are words filed in the database; no cut-off is given here.
# How the values were obtained:
# [1] = test system: HCT-15; experiment: Growth inhibition of human HCT15 cells assessed as cell growth inhibition at 10 uM incubated for 48 hrs by sulforhodamine B assay; format: functional; conditions: HCT-15, 48 h, read-out: GI
# [2] = test system: HL-60; experiment: Antiproliferative activity against human HL60 assessed as reduction in cell viability measured after 72 hrs using alamar blue based fluorescence method; format: functional; conditions: HL-60, 72 h
# How it was run: (§1)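 Leukemia lines grown in IMDM with penicillin/streptomycin, HL-60 with 20% FBS and K562 with 10% FBS, at 37 °C, 5% CO2. Cells in 96-well plates exposed to drug for 72 h. Alamar blue (1 mM solution) added for 5–6 h, fluorescence read at 530/590 nm.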
# [3] = test system: MOLT-4; experiment: Growth inhibition of human MOLT4 cells assessed as cell growth inhibition at 10 uM incubated for 48 hrs by sulforhodamine B assay; format: functional; conditions: MOLT-4, 48 h, read-out: GI
# [4] = target: Histone deacetylase 7 (Homo sapiens) (UniProt Q8WUI4); experiment: Inhibition of HDAC7 (unknown origin) using Fluor de Lys substrate by fluorescence assay relative to control
# Sequence of Histone deacetylase 7 (Homo sapiens) (Q8WUI4 whole entry, canonical isoform): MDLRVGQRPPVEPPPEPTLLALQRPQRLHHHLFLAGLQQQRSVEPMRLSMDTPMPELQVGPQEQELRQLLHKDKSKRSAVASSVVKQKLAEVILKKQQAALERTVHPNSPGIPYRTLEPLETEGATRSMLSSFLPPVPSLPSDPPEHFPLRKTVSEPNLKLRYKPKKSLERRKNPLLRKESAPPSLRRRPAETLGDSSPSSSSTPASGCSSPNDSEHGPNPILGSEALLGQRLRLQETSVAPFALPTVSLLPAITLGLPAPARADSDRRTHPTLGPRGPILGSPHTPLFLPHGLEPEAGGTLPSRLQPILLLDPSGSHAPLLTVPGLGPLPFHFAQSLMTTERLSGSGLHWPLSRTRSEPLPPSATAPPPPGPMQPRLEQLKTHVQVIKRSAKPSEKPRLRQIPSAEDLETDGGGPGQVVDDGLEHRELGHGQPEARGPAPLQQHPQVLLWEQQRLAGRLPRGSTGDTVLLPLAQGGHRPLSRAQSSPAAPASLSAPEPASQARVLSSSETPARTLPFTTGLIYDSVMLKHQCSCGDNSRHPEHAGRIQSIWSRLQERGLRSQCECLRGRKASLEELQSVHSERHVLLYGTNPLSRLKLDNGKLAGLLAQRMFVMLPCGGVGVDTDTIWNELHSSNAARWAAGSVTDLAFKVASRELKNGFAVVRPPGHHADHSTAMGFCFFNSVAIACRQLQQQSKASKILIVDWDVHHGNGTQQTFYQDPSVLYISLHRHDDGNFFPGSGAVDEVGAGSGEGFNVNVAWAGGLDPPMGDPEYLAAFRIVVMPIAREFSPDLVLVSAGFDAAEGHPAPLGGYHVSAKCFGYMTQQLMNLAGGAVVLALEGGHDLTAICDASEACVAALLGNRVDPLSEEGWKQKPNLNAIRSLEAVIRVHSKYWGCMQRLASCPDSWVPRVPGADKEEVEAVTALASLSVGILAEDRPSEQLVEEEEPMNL
# How it was run: (§2)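 Recombinant HDAC isoform assays run by a contract lab. Compounds in DMSO, 10-dose IC50 mode, 3-fold serial dilution from 50 μM. Duplicate runs; IC50 from curve fitting.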
# [5] = test system: MCF7; experiment: Antiproliferative activity against human MCF7 assessed as reduction in cell viability measured after 72 hrs using alamar blue based fluorescence method; format: functional; conditions: MCF7, 72 h
# How it was run: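 HCT116 and MCF-7 grown in McCoy's 5A with 10% FBS and penicillin/streptomycin at 37 °C, 5% CO2. Cells plated in 96-well format and exposed to drug for 72 h. Alamar blue (1 mM solution) added, incubated 5–6 h, fluorescence read at 530/590 nm.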
# [6] = test system: K562; experiment: Potency index, ratio of IC50 of chidamide to IC50 of test compound against human K562 cells; format: functional
# [7] = test system: RPMI-8226; experiment: Growth inhibition of human RPMI8226 cells assessed as cell growth inhibition at 10 uM incubated for 48 hrs by sulforhodamine B assay; format: functional; conditions: RPMI-8226, 48 h, read-out: GI
# [8] = target: Histone deacetylase 2 (Homo sapiens, UniProt Q92769); experiment: Inhibition of HDAC2 (unknown origin) using Fluor de Lys substrate by fluorescence assay relative to control; how it was run: as §2
# Sequence of Histone deacetylase 2 (Q92769 whole entry): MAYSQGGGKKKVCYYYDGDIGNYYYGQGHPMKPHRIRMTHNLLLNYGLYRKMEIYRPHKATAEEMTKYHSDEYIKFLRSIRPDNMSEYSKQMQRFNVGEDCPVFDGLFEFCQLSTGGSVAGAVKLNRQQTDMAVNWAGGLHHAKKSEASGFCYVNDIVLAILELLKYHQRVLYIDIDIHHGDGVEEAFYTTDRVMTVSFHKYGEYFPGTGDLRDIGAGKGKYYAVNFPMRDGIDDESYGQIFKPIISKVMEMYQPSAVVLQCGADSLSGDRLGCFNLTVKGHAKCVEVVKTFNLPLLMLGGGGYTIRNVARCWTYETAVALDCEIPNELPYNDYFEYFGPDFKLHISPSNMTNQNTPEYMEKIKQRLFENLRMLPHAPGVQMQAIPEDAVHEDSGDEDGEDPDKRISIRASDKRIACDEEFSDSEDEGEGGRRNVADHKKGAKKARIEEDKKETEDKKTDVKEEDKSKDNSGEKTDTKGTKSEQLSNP
# [9] = AUC (0 to infinity) in Sprague-Dawley rat at 10 mg/kg, po by LC-MS/MS analysis; format: ADME, organism-based; parameters: dose 10 mg/kg, time infinity, route oral; conditions: in vivo
# How it was run: (§3)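 Male SD rats, 199-214 g, three per route. Single iv dose of 1 mg/kg or oral dose of 10 mg/kg. About 200 μL blood drawn from the jugular vein into heparinized tubes at set times, then spun to plasma. 30 μL plasma precipitated with CH3CN containing verapamil and glibenclamide as internal standards. Plasma drug level measured by LC-MS/MS.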
# [10] = test system: MCF7; experiment: Growth inhibition of human MCF7 cells assessed as cell growth inhibition at 10 uM incubated for 48 hrs by sulforhodamine B assay; format: functional; conditions: MCF7, 48 h, read-out: GI
# [11] = test system: NCI-H322M; experiment: Growth inhibition of human NCI-H322M assessed as cell growth inhibition at 10 uM incubated for 48 hrs by sulforhodamine B assay; format: functional; conditions: read-out: GI
# [12] = AUC (0 to t) in Sprague-Dawley rat at 1 mg/kg, iv by LC-MS/MS analysis; format: ADME, organism-based; conditions: in vivo
# [13] = test system: U-251; experiment: Growth inhibition of human U251 cells assessed as cell growth inhibition at 10 uM incubated for 48 hrs by sulforhodamine B assay; format: functional; conditions: U-251, 48 h, read-out: GI
# [14] = test system: KM12; experiment: Growth inhibition of human KM12 cells assessed as cell growth inhibition at 10 uM incubated for 48 hrs by sulforhodamine B assay; format: functional; conditions: KM12, 48 h, read-out: GI
# [15] = Terminal half life in Sprague-Dawley rat at 1 mg/kg, iv by LC-MS/MS analysis; format: ADME, organism-based; conditions: in vivo, read-out: beta t1/2 (converted)
# How it was run: (§4)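 Male SD rats (199-214 g), three per route, single dose 1 mg/kg iv or 10 mg/kg po. Jugular blood (~200 μL) into heparinized tubes at set times; plasma by centrifugation, protein precipitation with acetonitrile containing verapamil and glibenclamide; drug measured by LC-MS/MS.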
# [16] = Metabolic stability in dog liver microsomes assessed as half life at 1 uM preincubated for 10 mins followed by NADPH addition measured upto 60 mins by LC-MS/MS analysis; format: ADME, Canis lupus familiaris, Microsome
# How it was run: (§5)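 Liver microsomes from male SD rat, dog or human at 0.5 mg/mL in 100 mM potassium phosphate pH 7.4 with 1 μM compound. Prewarmed 37 °C 10 min, started with 1 mM NADPH. Stopped at 0, 5, 10, 20, 40, 60 min with cold methanol containing glibenclamide internal standard; supernatant by LC–MS/MS; T1/2 and CLint derived.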
# [17] = Oral bioavailability in Sprague-Dawley rat at 10 mg/kg by LC-MS/MS analysis; format: ADME, organism-based; conditions: in vivo; how it was run: as §4
# [18] = AUC (0 to infinity) in Sprague-Dawley rat at 1 mg/kg, iv by LC-MS/MS analysis; format: ADME, organism-based; parameters: dose 1 mg/kg, route intravenous, time infinity; conditions: in vivo; how it was run: as §3
# [19] = test system: HCC 2998; experiment: Growth inhibition of human HCC2998 cells assessed as cell growth inhibition at 10 uM incubated for 48 hrs by sulforhodamine B assay; format: functional; conditions: HCC 2998, 48 h, read-out: GI
# [20] = target: Histone deacetylase 5 (Homo sapiens) (UniProt Q9UQL6); experiment: Inhibition of HDAC5 (unknown origin) using Fluor de Lys substrate by fluorescence assay relative to control; how it was run: as §2
# Sequence of Histone deacetylase 5 (Homo sapiens) (Q9UQL6 whole entry): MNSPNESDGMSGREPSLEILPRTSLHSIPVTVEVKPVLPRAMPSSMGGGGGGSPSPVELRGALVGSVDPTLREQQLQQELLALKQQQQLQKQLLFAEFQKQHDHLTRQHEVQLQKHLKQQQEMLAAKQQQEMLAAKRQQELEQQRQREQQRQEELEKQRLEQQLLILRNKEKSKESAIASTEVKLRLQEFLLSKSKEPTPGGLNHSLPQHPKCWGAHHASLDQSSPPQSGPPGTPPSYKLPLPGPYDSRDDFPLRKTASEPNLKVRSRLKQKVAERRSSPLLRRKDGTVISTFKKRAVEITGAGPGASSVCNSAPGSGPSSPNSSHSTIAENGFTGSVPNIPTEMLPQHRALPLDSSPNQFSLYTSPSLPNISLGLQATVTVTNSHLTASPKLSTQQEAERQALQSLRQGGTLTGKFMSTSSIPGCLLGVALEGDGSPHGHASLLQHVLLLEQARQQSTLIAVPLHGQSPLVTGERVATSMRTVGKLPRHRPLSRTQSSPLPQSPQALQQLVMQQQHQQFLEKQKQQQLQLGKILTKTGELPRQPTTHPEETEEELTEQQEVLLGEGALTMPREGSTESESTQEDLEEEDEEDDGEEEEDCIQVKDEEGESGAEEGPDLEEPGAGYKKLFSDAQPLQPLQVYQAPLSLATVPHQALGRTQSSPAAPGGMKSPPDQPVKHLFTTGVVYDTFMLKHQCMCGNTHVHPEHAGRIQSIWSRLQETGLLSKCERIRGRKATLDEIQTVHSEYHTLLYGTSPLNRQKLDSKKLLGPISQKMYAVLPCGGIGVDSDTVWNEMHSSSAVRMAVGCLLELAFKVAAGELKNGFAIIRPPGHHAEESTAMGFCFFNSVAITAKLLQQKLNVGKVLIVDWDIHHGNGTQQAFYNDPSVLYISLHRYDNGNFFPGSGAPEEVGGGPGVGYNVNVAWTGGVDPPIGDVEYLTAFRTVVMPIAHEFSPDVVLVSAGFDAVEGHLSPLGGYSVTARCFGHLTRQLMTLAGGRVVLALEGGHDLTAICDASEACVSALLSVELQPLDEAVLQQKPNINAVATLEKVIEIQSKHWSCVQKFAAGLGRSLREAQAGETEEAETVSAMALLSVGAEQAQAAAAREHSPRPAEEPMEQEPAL
# [21] = Metabolic stability in human liver microsomes assessed as internal clearance at 1 uM preincubated for 10 mins followed by NADPH addition measured upto 60 mins by LC-MS/MS analysis; format: ADME, Microsome; conditions: read-out: CLH; how it was run: as §5
# [22] = test system: HL-60(TB); experiment: Growth inhibition of human HL-60(TB) cells assessed as cell growth inhibition at 10 uM incubated for 48 hrs by sulforhodamine B assay; format: functional; conditions: HL-60, 48 h, read-out: GI
# [23] = species: Homo sapiens; experiment: Selectivity index, ratio of IC50 of HDCA11 (unknown origin) to IC50 of HDCA1 (unknown origin)
# [24] = test system: T47D; experiment: Growth inhibition of human T47D cells assessed as cell growth inhibition at 10 uM incubated for 48 hrs by sulforhodamine B assay; format: functional; conditions: read-out: GI
# [25] = test system: K562; experiment: Antiproliferative activity against human K562 assessed as reduction in cell viability measured after 72 hrs using alamar blue based fluorescence method; format: functional; conditions: K562, 72 h; how it was run: as §1
# [26] = test system: SR; experiment: Growth inhibition of human SR cells assessed as cell growth inhibition at 10 uM incubated for 48 hrs by sulforhodamine B assay; format: functional; conditions: read-out: GI
# [27] = test system: SF-539; experiment: Growth inhibition of human SF539 cells assessed as cell growth inhibition at 10 uM incubated for 48 hrs by sulforhodamine B assay; format: functional; conditions: SF-539, 48 h, read-out: GI
# [28] = test system: IGROV-1; experiment: Growth inhibition of human IGROV1 cells assessed as cell growth inhibition at 10 uM incubated for 48 hrs by sulforhodamine B assay; format: functional; conditions: IGROV-1, 48 h, read-out: GI
# [29] = test system: NCI-H522; experiment: Growth inhibition of human NCI-H522 cells assessed as cell growth inhibition at 10 uM incubated for 48 hrs by sulforhodamine B assay; format: functional; conditions: NCI-H522, 48 h, read-out: GI
smiles,measurement,setting,value
Nc1cc(F)ccc1NC(=O)c1ccc(CNC(=O)/C=C2\NC(=O)c3ccccc32)cc1,inhibition of growth at 10 µM,[1],0.12%
same,pIC50,[2],6.43
same,inhibition of growth at 10 µM,[3],63%
same,inhibition,[4],inactive
same,pIC50,[5],4.84
same,Ratio IC50,[6],4
same,inhibition of growth at 10 µM,[7],59.8%
same,pIC50,[8],7.12
same,AUC(0-inf),[9],1740 ng·h/mL
same,inhibition of growth at 10 µM,[10],35.5%
same,inhibition of growth at 10 µM,[11],14.2%
same,AUC(0-t),[12],781 ng·h/mL
same,inhibition of growth at 10 µM,[13],35.9%
same,inhibition of growth at 10 µM,[14],26.9%
same,half-life,[15],0.39 h
same,half-life at 1 µM,[16],3.35 h
same,bioavailability,[17],16%
same,AUC(0-inf),[18],784 ng·h/mL
same,inhibition of growth at 10 µM,[19],20.4%
same,inhibition,[20],inactive
same,microsomal CLint at 1 µM,[21],4.8 µL/min/mg
same,inhibition of growth at 10 µM,[22],84%
same,Ratio IC50,[23],10
same,inhibition of growth at 10 µM,[24],58.2%
same,pIC50,[25],6.71
same,inhibition of growth at 10 µM,[26],57.6%
same,inhibition of growth at 10 µM,[27],44.8%
same,inhibition of growth at 10 µM,[28],22.8%
same,inhibition of growth at 10 µM,[29],70.7%
